Converted amounts (≈) assume the structure as drawn.
Assays:
Candida albicans [1] = assay: Inhibition of Candida albicans CDR1 expressed in Saccharomyces cerevisiae AD assessed as reduction in nile red dye efflux at 70 uM after 30 mins by flow cytometry relative to control
Summary of the method: (§1)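 AD-CDR1 or AD-MDR1 cells grown in YEPD at 30 °C with shaking from OD600 0.1 to 0.25, then resuspended as a 5% suspension in 1:2 YEPD:water. Nile Red (final 7 μM) added with or without compound at 70 μM, 30 min at 30 °C. Cells washed twice and 10,000 cells analysed by flow cytometry. Efflux rate expressed relative to untreated control cells. Means ± SD, three independent experiments.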

Candida albicans [2] = assay: Inhibition of Candida albicans MDR1 expressed in Saccharomyces cerevisiae AD assessed as reduction in nile red dye efflux at 70 uM after 30 mins by flow cytometry relative to control; summary of the method: as §1
Saccharomyces cerevisiae [3] = assay: Antifungal activity against Saccharomyces cerevisiae AD1-8u(-) after 48 hrs; type: functional
Summary of the method: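 S. cerevisiae AD1-8u⁻ control strain revived from glycerol stock on YEPD plates and grown in YEPD at 30 °C. 10⁴ cells exposed to compound at 0.25-400 μM for 48 h at 30 °C. Growth read as optical density, with no-inhibitor growth as 100%. MIC80 is the concentration giving 80% growth inhibition. Means ± SD of duplicates from at least three independent experiments.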

Saccharomyces cerevisiae [4] = assay: Antifungal activity against Saccharomyces cerevisiae AD over-expressing Candida albicans CDR1 after 48 hrs; type: functional
Summary of the method: (§2)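 Yeast (10⁴ cells) grown in YEPD at 30 °C for 48 h with inhibitors at 0.25-400 μM (DMSO stocks); growth read by optical density, inhibitor-free growth set as 100%. MIC80 = concentration giving 80% growth inhibition. RI = MIC80 in AD-CDR1 or AD-MDR1 divided by MIC80 in control AD1-8u⁻. Means ± SD, duplicate samples, at least three independent experiments.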

Saccharomyces cerevisiae [5] = assay: Antifungal activity against Saccharomyces cerevisiae AD over-expressing Candida albicans MDR1 after 48 hrs; type: functional; summary of the method: as §2
Saccharomyces cerevisiae [6] = assay: Resistance index, ratio of MIC80 for Saccharomyces cerevisiae AD over-expressing Candida albicans CDR1 to MIC80 for Saccharomyces cerevisiae AD1-8u(-); type: functional; summary of the method: as §2
Saccharomyces cerevisiae [7] = assay: Resistance index, ratio of MIC80 for Saccharomyces cerevisiae AD over-expressing Candida albicans MDR1 to MIC80 for Saccharomyces cerevisiae AD1-8u(-); type: functional; summary of the method: as §2
Saccharomyces cerevisiae [8] = assay: Synergistic antifungal activity against Saccharomyces cerevisiae AD1-8u(-) assessed as ratio of compound MIC80 in combinantion with fluconazole to compound alone MIC80 by checkerboard method; type: functional
Summary of the method: (§3)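 Checkerboard per CLSI with 10⁴ cells of AD-CDR1, AD-MDR1 or AD1-8u⁻, grown 48 h at 30 °C. Fluconazole 4-209 μM crossed with compound 0.25-400 μM, growth read by optical density. Compound FIC is the compound MIC in combination with fluconazole divided by its MIC alone.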

Saccharomyces cerevisiae [9] = assay: Potentiation of fluconazole-induced antifungal activity against Saccharomyces cerevisiae AD1-8u(-) by checkerboard method; type: functional
Summary of the method: (§4)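 Checkerboard per CLSI in AD1-8u⁻ control, AD-CDR1 or AD-MDR1 cells (10⁴ cells) grown 48 h at 30 °C. Fluconazole 4-209 μM crossed with compound 0.25-400 μM. Growth read by optical density. FIC of each agent is its MIC in combination divided by its MIC alone. FICI is the sum of the fluconazole and compound FICs, with values below 0.5 taken as synergy.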

Candida albicans [10] = assay: Inhibition of Candida albicans CDR1 expressed in Saccharomyces cerevisiae AD assessed as ratio of compound MIC80 in combinantion with fluconazole to compound alone MIC80 for Saccharomyces cerevisiae AD by checkerboard method; summary of the method: as §3
Candida albicans [11] = assay: Inhibition of Candida albicans CDR1 expressed in Saccharomyces cerevisiae AD assessed as potentiation of fluconazole-induced antifungal activity against Saccharomyces cerevisiae AD by checkerboard method; summary of the method: as §4
Candida albicans [12] = assay: Inhibition of Candida albicans MDR1 expressed in Saccharomyces cerevisiae AD assessed as ratio of compound MIC80 in combinantion with fluconazole to compound alone MIC80 for Saccharomyces cerevisiae AD by checkerboard method; summary of the method: as §3
Candida albicans [13] = assay: Inhibition of Candida albicans MDR1 expressed in Saccharomyces cerevisiae AD assessed as potentiation of fluconazole-induced antifungal activity against Saccharomyces cerevisiae AD by checkerboard method; summary of the method: as §4
Candida albicans [14] = assay: Inhibition of Candida albicans CDR1 expressed in Saccharomyces cerevisiae AD assessed as potentiation of fluconazole-induced antifungal activity against Saccharomyces cerevisiae AD by measuring fold reduction in fluconazole MIC80 by checkerboard method
Summary of the method: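 AD-CDR1 cells (10⁴) grown 48 h at 30 °C in a CLSI checkerboard, fluconazole 4-209 μM crossed with compound 0.25-400 μM, growth read by optical density. Fold reduction is derived from the fluconazole MIC alone versus the fluconazole MIC in combination.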

[15] = Lipophilicity, log P of the compound; type: physicochemical; conditions: octanol/water

SMILES | inhibition (Candida albicans [1]) [%] | inhibition (Candida albicans [2]) [%] | MIC80 (Saccharomyces cerevisiae [3]) [µM] | MIC80 (Saccharomyces cerevisiae [4]) [µM] | MIC80 (Saccharomyces cerevisiae [5]) [µM] | Ratio (Saccharomyces cerevisiae [6]) | Ratio (Saccharomyces cerevisiae [7]) | Ratio (Saccharomyces cerevisiae [8]) | fractional inhibitory concentration index (FICI) (Saccharomyces cerevisiae [9]) | Ratio (Candida albicans [10]) | fractional inhibitory concentration index (FICI) (Candida albicans [11]) | Ratio (Candida albicans [12]) | fractional inhibitory concentration index (FICI) (Candida albicans [13]) | fold change (FC) (Candida albicans [14]) | logP [15]
CCC(=O)O[C@@H]1[C@@H]2[C@@H](OC(C)=O)[C@]3(CC[C@H]4[C@@H](/C=C(\C)C(=O)[C@@]2(OC(C)=O)C[C@@H]1C)C4(C)C)CO3 | 10 | 20 | 510 (≈ 250 µg/mL) | 501 (≈ 246 µg/mL) | 498 (≈ 244 µg/mL) | 0.98 | 0.97 | 1 | 2 | 0.5 | 0.54 | 1 | 1.3 | 23 | 2.32
C/C1=C\[C@@H]2[C@H](CC[C@]3(CO3)[C@H](OC(=O)c3ccccc3)[C@H]3[C@@H](OC(=O)c4ccccc4)[C@@H](C)C[C@]3(OC(=O)c3ccccc3)C1=O)C2(C)C | 10 | 20 | 755 (≈ 500 µg/mL) | 700 (≈ 464 µg/mL) | 654 (≈ 433 µg/mL) | 0.92 | 0.86 | 1 | 2 | 1 | 1.4 | 1 | 1.3 | – | 5.99
COc1ccc(C(=O)O[C@@H]2[C@@H]3[C@@H](OC(=O)c4ccc(OC)cc4)[C@]4(CC[C@H]5[C@@H](/C=C(\C)C(=O)[C@@]3(O)C[C@@H]2C)C5(C)C)CO4)cc1 | 10 | 80 | 809 (≈ 501 µg/mL) | 776 (≈ 480 µg/mL) | 861 (≈ 533 µg/mL) | 0.95 | 1.06 | 1 | 2 | 1 | 1.4 | 1 | 1.3 | – | 4.51
C/C1=C\[C@@H]2[C@H](CC[C@]3(CO3)[C@H](OC(=O)Cc3ccccc3)[C@H]3[C@@H](OC(=O)Cc4ccccc4)[C@@H](C)C[C@]3(O)C1=O)C2(C)C | 10 | 15 | 853 (≈ 500 µg/mL) | 756 (≈ 444 µg/mL) | 788 (≈ 462 µg/mL) | 0.88 | 0.92 | 1 | 2 | 1 | 1.4 | 1 | 1.3 | – | 4.91
C/C1=C\[C@@H]2[C@H](CC[C@]3(CO3)[C@H](OC(=O)c3ccccc3)[C@H]3[C@@H](OC(=O)c4ccccc4)[C@@H](C)C[C@]3(O)C1=O)C2(C)C | 25 | 80 | 896 (≈ 501 µg/mL) | 803 (≈ 449 µg/mL) | 880 (≈ 492 µg/mL) | 0.89 | 0.98 | 1 | 2 | 1 | 1.4 | 1 | 1.3 | – | 4.6
C=C1CC[C@H]2[C@@H](/C=C(\C)C(=O)[C@@]3(O)C[C@H](C)[C@H](O)[C@@H]3[C@H]1OC(=O)c1ccc(C(F)(F)F)cc1)C2(C)C | 70 | 15 | 988 (≈ 500 µg/mL) | 900 (≈ 456 µg/mL) | 896 (≈ 454 µg/mL) | 0.91 | 0.9 | 1 | 2 | 1 | 1.4 | 1 | 1.3 | – | 4.16
C=C1CC[C@H]2[C@@H](/C=C(\C)C(=O)[C@@]3(O)C[C@H](C)[C@H](O)[C@@H]3[C@H]1O)C2(C)C | 40 | 30 | 1500 (≈ 502 µg/mL) | 1520 (≈ 510 µg/mL) | 1480 (≈ 494 µg/mL) | 1.01 | 0.98 | 1 | 2 | 1 | 1.4 | 1 | 1.3 | – | 1.48
C=C1CC[C@H]2[C@@H](/C=C(\C)C(=O)[C@@]3(O)C[C@H](C)[C@H](O)[C@@H]3[C@H]1OC(=O)c1ccccc1)C2(C)C | 85 | 35 | 1140 (≈ 500 µg/mL) | 1090 (≈ 478 µg/mL) | 1070 (≈ 468 µg/mL) | 0.95 | 0.93 | 1 | 2 | 1 | 1.4 | 1 | 1.3 | – | 3.19
C=C1CC[C@H]2[C@@H](/C=C(\C)C(=O)[C@@]3(OC(C)=O)C[C@H](C)[C@H](OC(C)=O)[C@@H]3[C@H]1OC(C)=O)C2(C)C | 25 | 35 | 543 (≈ 250 µg/mL) | 2100 (≈ 967 µg/mL) | 2100 (≈ 967 µg/mL) | 4 | 4 | 1 | 2 | 1 | 1.4 | 1 | 1.3 | – | 3.35

— ChEMBL document CHEMBL4020757, “Lathyrol and epoxylathyrol derivatives: Modulation of Cdr1p and Mdr1p drug-efflux transporters of Candida albicans in Saccharomyces cerevisiae model” (Bioorg Med Chem, 2017)
